≈ marks a conversion by molar mass, not a printed value.
Key:
GABA transporter 2 [1] = molecular target: T1, GABA transporter 2 (Mus musculus, UniProt P31651); experiment: Inhibition of mouse BGT1 expressed in HEK293 cells assessed as reduction in [3H]GABA uptake after 3 mins by scintillation counting method; format: cell-based
T1 sequence (P31651 whole entry): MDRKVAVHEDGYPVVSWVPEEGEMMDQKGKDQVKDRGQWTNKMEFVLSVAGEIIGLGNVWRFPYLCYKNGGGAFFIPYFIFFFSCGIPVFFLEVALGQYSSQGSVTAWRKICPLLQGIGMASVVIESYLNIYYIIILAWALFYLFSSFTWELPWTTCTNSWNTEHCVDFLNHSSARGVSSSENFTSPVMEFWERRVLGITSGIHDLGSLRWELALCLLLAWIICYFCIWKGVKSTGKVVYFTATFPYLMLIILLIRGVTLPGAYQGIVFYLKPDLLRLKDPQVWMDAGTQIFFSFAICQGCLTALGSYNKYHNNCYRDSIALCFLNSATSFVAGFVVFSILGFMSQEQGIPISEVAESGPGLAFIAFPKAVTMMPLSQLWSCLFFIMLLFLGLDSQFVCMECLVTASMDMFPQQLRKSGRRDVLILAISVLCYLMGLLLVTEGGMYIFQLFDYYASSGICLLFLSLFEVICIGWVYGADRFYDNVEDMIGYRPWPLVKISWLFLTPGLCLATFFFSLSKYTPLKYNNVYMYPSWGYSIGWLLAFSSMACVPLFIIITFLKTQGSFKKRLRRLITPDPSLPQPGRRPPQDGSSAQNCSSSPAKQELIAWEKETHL
In short: (§1)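 HEK293 lines stably expressing a single mouse GAT subtype, kept under blasticidin-S (5 µg/mL) selection. Cells were assayed about 24 h after plating with 30 nM [3H]GABA plus varying compound concentrations for 3 min at 37 °C in HBSS buffered with 20 mM HEPES (1 mM CaCl2, 1 mM MgCl2, pH 7.4). Cells were washed ice-cold and radioactivity counted. IC50 came from sigmoidal variable-slope fits.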

GABA transporter 3 [2] = molecular target: T2, GABA transporter 3 (Mus musculus, UniProt P31649); experiment: Inhibition of mouse GAT2 expressed in HEK293 cells assessed as reduction in [3H]GABA uptake after 3 mins by scintillation counting method; format: cell-based
T2 sequence (P31649 whole entry): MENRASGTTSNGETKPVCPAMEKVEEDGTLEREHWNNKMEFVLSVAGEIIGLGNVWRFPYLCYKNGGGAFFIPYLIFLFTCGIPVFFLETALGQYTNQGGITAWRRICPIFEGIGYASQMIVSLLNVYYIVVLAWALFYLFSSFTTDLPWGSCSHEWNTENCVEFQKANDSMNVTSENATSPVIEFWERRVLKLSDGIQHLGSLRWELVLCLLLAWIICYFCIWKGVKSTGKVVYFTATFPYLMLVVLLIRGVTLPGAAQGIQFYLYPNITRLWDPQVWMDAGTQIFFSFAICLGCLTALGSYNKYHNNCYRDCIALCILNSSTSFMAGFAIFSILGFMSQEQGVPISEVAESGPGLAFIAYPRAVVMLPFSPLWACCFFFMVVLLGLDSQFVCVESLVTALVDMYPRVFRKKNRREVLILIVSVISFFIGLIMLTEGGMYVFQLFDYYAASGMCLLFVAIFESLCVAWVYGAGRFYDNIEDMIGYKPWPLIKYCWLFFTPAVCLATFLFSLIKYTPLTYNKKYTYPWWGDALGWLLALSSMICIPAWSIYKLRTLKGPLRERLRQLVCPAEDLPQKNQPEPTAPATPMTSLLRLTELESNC
In short: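 HEK293 cells stably expressing mouse GAT2 were kept under blasticidin-S (5 µg/mL) selection. Ice-cold washes preceded scintillation counting. IC50 came from a variable-slope sigmoidal fit.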

[3] = Solubility of compound in pH 7.4 phosphate buffer after 24 hrs by HPLC-UV method; format: physicochemical
[4] = molecular target: T3, Sodium- and chloride-dependent GABA transporter 1 (Mus musculus, UniProt P31648); experiment: Inhibition of mouse GAT1 expressed in HEK293 cells assessed as reduction in [3H]GABA uptake after 3 mins by scintillation counting method; format: cell-based; in short: as §1
[5] = molecular target: Sodium- and chloride-dependent GABA transporter 3 (Homo sapiens, UniProt P48066, S468Y); experiment: Inhibition of human GAT3 S468Y mutant expresses in tsA201 cells assessed as reduction in [3H]GABA uptake after 3 mins by scintillation counting method; format: cell-based
In short: (§2)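 Site-directed mutant transporters transiently transfected (PolyFect) into tsA201 cells, plated and used about 24 h later. Cells were washed with HBSS containing 20 mM HEPES, 1 mM CaCl2 and 1 mM MgCl2, pH 7.4. Uptake of 30 nM [3H]GABA was run with varied inhibitor concentrations for 3 min at 37 °C, then three ice-cold washes and scintillation counting. IC50 was taken from variable-slope sigmoidal fits. Triplicates, at least three independent experiments.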

[6] = molecular target: Sodium- and chloride-dependent GABA transporter 3 (Homo sapiens, UniProt P48066, L314Q); experiment: Inhibition of human GAT3 L314Q mutant expresses in tsA201 cells assessed as reduction in [3H]GABA uptake after 3 mins by scintillation counting method; format: cell-based; in short: as §2
GABA transporter 2 [7] = molecular target: T1, GABA transporter 2; experiment: Inhibition of mouse BGT1 expressed in hamster BHK cells assessed as reduction in [3H]GABA uptake after 3 mins by scintillation counting method; format: cell-based; settings: read-out: Ki(app)
GABA transporter 3 [8] = molecular target: T2, GABA transporter 3; experiment: Inhibition of mouse GAT2 expressed in hamster BHK cells assessed as reduction in [3H]GABA uptake after 3 mins by scintillation counting method; format: cell-based; settings: read-out: Ki(app)
[9] = molecular target: T3, Sodium- and chloride-dependent GABA transporter 1; experiment: Inhibition of mouse GAT1 expressed in hamster BHK cells assessed as reduction in [3H]GABA uptake after 3 mins by scintillation counting method; format: cell-based; settings: read-out: Ki(app)
[10] = molecular target: T4, Sodium- and chloride-dependent GABA transporter 2 (Homo sapiens, UniProt Q9NSD5); experiment: Inhibition of human GAT2 expresses in tsA201 cells assessed as reduction in [3H]GABA uptake after 3 mins by scintillation counting method; format: cell-based
T4 sequence (Q9NSD5 whole entry): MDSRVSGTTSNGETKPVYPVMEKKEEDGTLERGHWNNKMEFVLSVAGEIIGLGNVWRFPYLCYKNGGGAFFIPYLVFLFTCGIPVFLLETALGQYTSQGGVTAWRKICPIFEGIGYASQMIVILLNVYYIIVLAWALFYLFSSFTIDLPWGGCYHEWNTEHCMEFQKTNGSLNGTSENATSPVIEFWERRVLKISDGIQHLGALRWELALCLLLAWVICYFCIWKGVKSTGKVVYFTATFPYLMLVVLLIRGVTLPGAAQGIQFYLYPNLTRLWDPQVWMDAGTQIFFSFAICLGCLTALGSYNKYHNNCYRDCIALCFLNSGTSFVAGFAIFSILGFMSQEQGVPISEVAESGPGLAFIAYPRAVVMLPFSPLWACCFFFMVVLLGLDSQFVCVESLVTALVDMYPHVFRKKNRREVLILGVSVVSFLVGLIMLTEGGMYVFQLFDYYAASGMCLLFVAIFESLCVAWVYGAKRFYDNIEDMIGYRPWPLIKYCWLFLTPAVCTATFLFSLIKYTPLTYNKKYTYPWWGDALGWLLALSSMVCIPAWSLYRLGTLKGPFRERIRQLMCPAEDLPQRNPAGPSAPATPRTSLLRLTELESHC
In short: (§3)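 Wild-type human GAT transiently expressed in tsA201 cells via pcDNA5/FRT and PolyFect. Uptake of 30 nM [3H]GABA was run for 3 min at 37 °C in HBSS/20 mM HEPES with 1 mM CaCl2 and 1 mM MgCl2, pH 7.4, across a range of test concentrations. Ice-cold washes were followed by scintillation counting. IC50 was obtained by sigmoidal variable-slope fitting, reported as mean pIC50 ± S.E.M.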

[11] = molecular target: Sodium- and chloride-dependent GABA transporter 1 (Homo sapiens, UniProt P30531); format: cell-based
[12] = molecular target: T5, Sodium- and chloride-dependent betaine transporter (Homo sapiens, UniProt P48065); experiment: Inhibition of human BGT1 expresses in tsA201 cells assessed as reduction in [3H]GABA uptake after 3 mins by scintillation counting method; format: cell-based
T5 sequence (P48065 whole entry): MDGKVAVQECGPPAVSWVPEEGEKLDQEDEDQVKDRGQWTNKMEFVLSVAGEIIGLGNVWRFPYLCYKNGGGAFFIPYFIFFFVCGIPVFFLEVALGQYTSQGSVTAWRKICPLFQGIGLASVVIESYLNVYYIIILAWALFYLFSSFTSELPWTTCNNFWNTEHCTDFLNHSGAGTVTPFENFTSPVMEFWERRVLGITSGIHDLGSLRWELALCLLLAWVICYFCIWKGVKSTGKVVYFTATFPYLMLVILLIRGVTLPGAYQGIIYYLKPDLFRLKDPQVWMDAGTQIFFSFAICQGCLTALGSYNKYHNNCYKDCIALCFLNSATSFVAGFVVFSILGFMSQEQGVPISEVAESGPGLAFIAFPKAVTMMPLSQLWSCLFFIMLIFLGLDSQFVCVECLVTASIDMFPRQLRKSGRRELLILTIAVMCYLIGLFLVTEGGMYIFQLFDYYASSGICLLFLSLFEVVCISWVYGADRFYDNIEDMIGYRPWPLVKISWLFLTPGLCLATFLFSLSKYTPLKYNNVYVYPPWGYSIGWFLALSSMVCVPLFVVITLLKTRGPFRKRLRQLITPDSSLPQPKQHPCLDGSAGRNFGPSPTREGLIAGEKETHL
In short: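 tsA201 cells transiently transfected with wild-type or mutant human BGT1 (PolyFect) were plated about 24 h before assay. Three ice-cold washes followed, then scintillation counting.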

[13] = molecular target: T6, Sodium- and chloride-dependent GABA transporter 3 (Homo sapiens, UniProt P48066); experiment: Inhibition of human GAT3 expresses in tsA201 cells assessed as reduction in [3H]GABA uptake after 3 mins by scintillation counting method; format: cell-based; in short: as §3
T6 sequence (P48066 whole entry): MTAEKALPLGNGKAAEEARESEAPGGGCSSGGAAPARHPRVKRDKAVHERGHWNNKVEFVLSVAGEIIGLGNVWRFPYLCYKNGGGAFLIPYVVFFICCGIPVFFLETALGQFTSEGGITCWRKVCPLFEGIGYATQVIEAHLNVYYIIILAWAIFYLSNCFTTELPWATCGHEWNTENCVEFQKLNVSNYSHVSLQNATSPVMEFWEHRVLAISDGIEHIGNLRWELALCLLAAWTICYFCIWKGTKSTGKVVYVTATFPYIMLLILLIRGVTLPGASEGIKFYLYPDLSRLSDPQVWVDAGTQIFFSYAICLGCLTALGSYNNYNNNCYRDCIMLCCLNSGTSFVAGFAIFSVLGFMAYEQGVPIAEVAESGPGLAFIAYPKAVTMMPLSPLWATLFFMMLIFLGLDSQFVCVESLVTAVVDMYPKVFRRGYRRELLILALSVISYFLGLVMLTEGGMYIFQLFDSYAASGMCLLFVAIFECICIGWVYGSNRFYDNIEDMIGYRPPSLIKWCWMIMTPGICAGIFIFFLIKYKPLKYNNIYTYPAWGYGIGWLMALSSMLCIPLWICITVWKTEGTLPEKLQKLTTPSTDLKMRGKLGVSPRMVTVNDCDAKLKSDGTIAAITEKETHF

Sequence of Sodium- and chloride-dependent GABA transporter 1 (Homo sapiens, UniProt P30531) (P30531 whole entry): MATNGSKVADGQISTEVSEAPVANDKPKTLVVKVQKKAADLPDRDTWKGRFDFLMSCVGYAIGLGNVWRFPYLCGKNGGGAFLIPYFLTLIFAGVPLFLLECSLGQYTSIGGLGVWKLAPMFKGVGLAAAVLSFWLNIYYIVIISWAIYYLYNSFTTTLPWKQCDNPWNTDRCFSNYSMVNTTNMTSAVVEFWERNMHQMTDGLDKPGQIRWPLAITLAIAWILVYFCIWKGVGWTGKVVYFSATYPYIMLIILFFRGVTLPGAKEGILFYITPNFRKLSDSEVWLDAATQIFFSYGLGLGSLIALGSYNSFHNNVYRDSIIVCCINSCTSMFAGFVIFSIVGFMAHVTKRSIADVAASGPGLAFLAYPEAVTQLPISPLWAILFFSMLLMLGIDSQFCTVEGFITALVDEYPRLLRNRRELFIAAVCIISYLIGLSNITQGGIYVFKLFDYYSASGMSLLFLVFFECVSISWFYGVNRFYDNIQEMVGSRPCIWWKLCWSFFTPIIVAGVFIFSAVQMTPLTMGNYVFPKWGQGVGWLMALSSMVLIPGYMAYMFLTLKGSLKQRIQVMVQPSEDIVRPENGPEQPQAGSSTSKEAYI
Sequence of Sodium- and chloride-dependent GABA transporter 3 (Homo sapiens, UniProt P48066, L314Q) (P48066 whole entry L314Q): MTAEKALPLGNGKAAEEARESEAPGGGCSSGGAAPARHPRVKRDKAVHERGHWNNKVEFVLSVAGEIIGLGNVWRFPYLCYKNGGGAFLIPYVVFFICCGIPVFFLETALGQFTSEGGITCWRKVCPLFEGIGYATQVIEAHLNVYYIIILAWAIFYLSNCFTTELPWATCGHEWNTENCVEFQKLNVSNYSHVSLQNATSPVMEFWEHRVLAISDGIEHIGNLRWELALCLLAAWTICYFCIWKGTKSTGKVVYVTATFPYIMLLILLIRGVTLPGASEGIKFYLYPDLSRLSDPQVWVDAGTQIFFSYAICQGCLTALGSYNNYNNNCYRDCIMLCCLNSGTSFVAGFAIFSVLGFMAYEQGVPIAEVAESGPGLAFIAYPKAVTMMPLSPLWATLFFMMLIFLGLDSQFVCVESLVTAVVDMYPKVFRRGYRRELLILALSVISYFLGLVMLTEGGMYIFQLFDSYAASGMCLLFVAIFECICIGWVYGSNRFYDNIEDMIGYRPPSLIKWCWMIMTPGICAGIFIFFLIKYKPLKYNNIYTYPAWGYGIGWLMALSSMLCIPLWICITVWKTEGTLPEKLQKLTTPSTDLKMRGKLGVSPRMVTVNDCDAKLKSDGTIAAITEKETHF
Sequence of Sodium- and chloride-dependent GABA transporter 3 (Homo sapiens, UniProt P48066, S468Y) (P48066 whole entry S468Y): as the sequence (P48066 whole entry L314Q) above, with Q314L, S468Y counted along it

Row | SMILES | IC50 (GABA transporter 2 [1]; read-out: IC50) [µM] | IC50 (GABA transporter 3 [2]) [µM] | solubility at 24 h [3] [µg/mL] | IC50 [4] [µM] | IC50 ([10]; read-out: IC50) [µM] | IC50 ([11]; read-out: IC50) [µM] | IC50 ([12]; read-out: IC50) [µM] | IC50 ([13]; read-out: IC50) [µM] | further results
1 | O=C(NC1CCN(Cc2cccc(C(F)(F)F)c2)CC1)c1ccc(Cl)cc1Cl | 51 | > 1000 | 3 (≈ 6.96 µM) | > 1000 |  |  |  |  | 
2 | CCOc1cccc(CN2CCC(NC(=O)c3ccc(Cl)nc3Cl)CC2)c1 | 111 | > 300 | 130 (≈ 318 µM) | > 300 |  |  |  |  | IC50 (GABA transporter 2 [1]): 111 µM
3 | COc1cccc(CN2CCC(NC(=O)c3ccc(Cl)nc3Cl)CC2)c1 | 115 | > 300 | 240 (≈ 609 µM) | > 300 |  |  |  |  | 
4 | NCCCC(=O)O [GAMMA-AMINOBUTYRIC ACID] |  |  |  |  |  |  |  |  | IC50 [5]: 1 µM; IC50 [6]: 4 µM
5 | COc1ccccc1C1(O)CCN(CCCn2c3ccccc3c3ccccc32)CC1 |  |  |  |  |  |  |  |  | Ki (GABA transporter 2 [7]): 1.4 µM; Ki (GABA transporter 3 [8]): 41 µM; Ki [9]: 19 µM
6 | O=C(NC1CCN(Cc2ccc3ccccc3c2)CC1)c1ccc(Cl)cc1Cl |  |  |  |  | > 50 | > 50 | > 50 | > 50 | 
7 | O=C(NC1CCN(Cc2ccc3ccccc3n2)CC1)c1ccc(Cl)cc1Cl |  |  |  |  | > 50 | > 50 | > 50 | > 50 | 
8 | O=C(NC1CCN(Cc2ccccc2)CC1)c1c(Cl)cc(Cl)cc1Cl | 11 | 1700 | 40 (≈ 101 µM) | > 1000 |  |  |  |  | 
9 | O=C(NC1CCN(Cc2ccccc2)CC1)c1ccc2ccccc2c1 |  |  |  |  |  |  |  |  | IC50 [10]: 23 µM; IC50 [11]: > 100 µM; IC50 [12]: 15 µM; IC50 [13]: > 100 µM
10 | O=C(NC1CCN(Cc2ccncc2)CC1)c1ccc(Cl)cc1Cl |  |  |  |  | > 1000 | > 1000 | > 1000 | > 1000 | 

Reference: ChEMBL document CHEMBL4028872, “Structure-Activity Relationship, Pharmacological Characterization, and Molecular Modeling of Noncompetitive Inhibitors of the Betaine/γ-Aminobutyric Acid Transporter 1 (BGT1)” (J Med Chem, 2017)
